Measured values: ChEMBL document CHEMBL1153016, “Dopamine- and tyramine-based derivatives of triazenes: activation by tyrosinase and implications for prodrug design” (Eur J Med Chem, 2009)

T1: Tyrosinase (Agaricus bisporus) (UniProt O42713)
T1 sequence (whole entry): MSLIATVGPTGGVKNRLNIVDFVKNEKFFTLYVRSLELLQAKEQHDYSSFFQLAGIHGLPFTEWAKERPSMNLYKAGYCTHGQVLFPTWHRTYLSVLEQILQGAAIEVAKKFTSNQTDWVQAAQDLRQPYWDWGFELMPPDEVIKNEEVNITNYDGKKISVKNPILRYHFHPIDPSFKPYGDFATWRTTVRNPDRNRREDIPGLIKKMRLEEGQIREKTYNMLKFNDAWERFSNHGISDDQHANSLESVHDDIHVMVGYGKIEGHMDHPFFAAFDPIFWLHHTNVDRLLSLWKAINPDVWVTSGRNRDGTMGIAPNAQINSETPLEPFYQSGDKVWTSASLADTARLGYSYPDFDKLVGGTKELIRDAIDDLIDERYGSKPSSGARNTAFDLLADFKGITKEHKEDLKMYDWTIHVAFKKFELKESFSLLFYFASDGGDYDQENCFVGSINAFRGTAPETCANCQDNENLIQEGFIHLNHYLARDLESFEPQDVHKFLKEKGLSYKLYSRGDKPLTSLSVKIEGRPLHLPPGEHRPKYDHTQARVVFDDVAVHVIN

B1: Tyrosinase (Agaricus bisporus), O42713 (protein)
chain: T1 sequence (whole entry)

What was measured:
[1] = Apparent partition coefficient in phosphate buffer of pH 7.4 by HPLC analysis; type: physicochemical
Method in brief: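 Log Pexp measured at room temperature in 1-octanol/pH 7.4 phosphate buffer, phases mutually pre-saturated. Compound dissolved in octanol and shaken 30 min to equilibrium. Each phase analysed by HPLC, octanol phase first diluted 1:10 in acetonitrile. P taken as the ratio of octanol to buffer peak area.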

[2] = Chemical stability of the assessed as hydrolytic half life in phosphate buffer of pH 7.4 at 10 uM by HPLC analysis; type: physicochemical
Method in brief: (§1)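 Hydrolysis at 37 °C in pH 7.4 PBS containing 20% DMSO, substrate 10^-5 M. Aliquots analysed by reversed-phase HPLC with UV at 300 nm to give half-life.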

tyrosinase = assay: Stability assessed as half life at 50 uM by HPLC analysis in presence of mushroom tyrosinase; type: ADME
Method in brief: (§2)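 Mushroom tyrosinase at 100U/mL in pH 7.4 phosphate buffer (2.4 mL) with DMSO (0.6 mL), 37 °C. Prodrug added from 10^-2 M stock, final substrate 5 x 10^-5 M, incubated with gentle stirring. Consumption followed by HPLC with UV at 300 nm, giving half-life of activation. Km and Vmax determined; turnover number derived from Vmax.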

[3] = Ratio of chemical stability in phosphate buffer of pH 7.4 to chemical stability in human plasma; type: ADME
[4] = biological target: T1, Tyrosinase (Agaricus bisporus); assay: Binding affinity to Mushroom tyrosinase assessed as compound turnover by HPLC analysis; method in brief: as §2
Homo sapiens = species: Homo sapiens; assay: Stability assessed as hydrolytic half life in 80% human plasma at 10 uM by HPLC analysis
Plasma = assay: Stability in 80% human plasma at 10 uM by HPLC analysis; type: ADME, cell-free
Method in brief: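 Pooled heparinised human plasma from healthy donors, stored at –70 °C, diluted to 80% (v/v) with pH 7.4 isotonic phosphate buffer. Substrate 10^-5 M, incubated at 37 °C. At intervals, 200 µL aliquots quenched in 400 µL acetonitrile and centrifuged; supernatant analysed by HPLC for substrate and products to give half-life.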

[5] = Chemical stability in phosphate buffer of pH 7.4 at 10 uM by HPLC analysis; type: physicochemical; settings: pH 7.4, 10 µM; method in brief: as §1
[6] = substrate: CCOC(=O)c1ccc(/N=N/N(C)C(=O)NCCc2ccc(O)c(O)c2)cc1; assay: (§3) Activity at mushroom tyrosinase; settings: Agaricus bisporus; method in brief: as §2
[7] = substrate: CN(/N=N/c1ccc(C#N)cc1)C(=O)NCCc1ccc(O)cc1; assay: as §3; settings: Agaricus bisporus; method in brief: as §2

Molecule	logD [1]	half-life at 10 µM [2] [min]	half-life at 50 µM (tyrosinase) [min]	Ratio [3]	Activity [4] [s⁻¹]	half-life at 10 µM (Homo sapiens) [min]	Stability (Plasma) [days]	Stability [5] [days]	further results
CCOC(=O)c1ccc(/N=N/N(C)C(=O)NCCc2ccc(O)c(O)c2)cc1	3.78	1250	6.1	1.5	6	882			
Cc1ccc(/N=N/N(C)C(=O)NCCc2ccc(O)cc2)cc1	3.9	21800	18.2				2		
NCCc1ccc(O)c(O)c1					439				
CC(=O)c1ccc(/N=N/N(C)C(=O)NCCc2ccc(O)c(O)c2)cc1	3.24	906	9.9	1.5		558			
CC(=O)c1ccc(/N=N/N(C)C(=O)NCCc2ccc(O)cc2)cc1	3.25		13				2	15	
NCCc1ccc(O)cc1					25.9				
CN(/N=N/c1ccc(C#N)cc1)C(=O)NCCc1ccc(O)cc1	2.89		11.8		0.6		2	15	
CCOC(=O)c1ccc(/N=N/N(C)C(=O)NCCc2ccc(O)cc2)cc1	3.96		12.9			4290		15	
Cc1ccc(/N=N/N(C)C(=O)NCCc2ccc(O)c(O)c2)cc1	4.17		8.4	1.5		340		2	
B1									Km [6]: 710 µM; Vmax [6]: 0.31 mM/min; Km [7]: 310 µM; Vmax [7]: 0.03 mM/min
